Results as given in ChEMBL document CHEMBL4261483, “Synthesis and biological evaluation of memantine nitrates as a potential treatment for neurodegenerative diseases” (Medchemcomm, 2017).
Calls of active or inactive are those of the source. The calls are words filed in the database; no cut-off is given here.

Experiments:
[1] = test system: Cerebellar granule neurone; experiment: Neuroprotective activity against glutamate-induced excitotoxicity in mouse primary cerebellar granule neurons assessed as increase in cell viability up to 10 uM preincubated for 2 hrs followed by glutamate challenge measured after 24 hrs by MTT assay; format: functional
[2] = test system: Cerebellar granule neurone; experiment: Cytotoxicity against mouse primary cerebellar granule neurons assessed as decrease in cell viability at 100 uM after 24 hrs by MTT assay
[3] = test system: Cerebellar granule neurone; experiment: Neuroprotective activity against glutamate-induced excitotoxicity in mouse primary cerebellar granule neurons assessed as increase in cell viability preincubated for 2 hrs followed by glutamate challenge measured after 24 hrs by MTT assay; format: functional
[4] = test system: Aorta; experiment: Vasodilating activity in Sprague-Dawley rat aortic ring precontracted with phenylephrine in presence of endothelium; format: functional, tissue-based; conditions: for EC50: Rattus norvegicus, Sprague-Dawley, Aorta
[5] = test system: Aorta; experiment: Vasodilating activity in Sprague-Dawley rat aortic ring precontracted with phenylephrine in absence of endothelium; format: functional, tissue-based; conditions: for EC50: Rattus norvegicus, Sprague-Dawley, Aorta
[6] = test system: Cerebellar granule neurone; experiment: Neuroprotective activity against glutamate-induced excitotoxicity in mouse primary cerebellar granule neurons assessed as increase in cell viability at 1 uM preincubated for 2 hrs followed by glutamate challenge measured after 24 hrs by MTT assay; format: functional
[7] = test system: Cortical neurone; experiment: Neuroprotective activity against glutamate-induced neuronal damage in rat cortical neurons assessed as decrease in formation of peroxynitrite at 5 uM preincubated for 2 hrs followed by glutamate challenge measured after 12 hrs by DHR123 dye-based fluorescence assay; format: functional, cell-based
Outline: (§1)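 Cortical neurons pretreated 2 h with compound, then exposed to 200 μM glutamate for 12 h in its presence. Probes added for a further 30 min: H2DCF-DA 5 μM (H2O2), HPF 10 μM (·OH), DHE 5 μM (superoxide), DAF-FM 5 μM (NO), DHR123 10 μM (peroxynitrite). Intracellular fluorescence measured.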

[8] = test system: Cortical neurone; experiment: Neuroprotective activity against glutamate-induced neuronal damage in rat cortical neurons assessed as increase in cell viability at 5 uM preincubated for 2 hrs followed by glutamate challenge measured after 24 hrs by […]/propidium iodide staining-based inverted fluorescence microscopic method; format: functional
Outline: (§2)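 Rat primary cortical neurons given compound for 2 h, then 200 μM glutamate for 24 h in its presence. Viability by FDA/PI double staining, with live cells green (FDA) and dead cells red (PI), scored from fluorescence images. Memantine 5 μM used as positive control.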

[9] = test system: Cortical neurone; experiment: Neuroprotective activity against glutamate-induced neuronal damage in rat cortical neurons assessed as decrease in formation of superoxide anions at 5 uM preincubated for 2 hrs followed by glutamate challenge measured after 12 hrs by DHE dye-based fluorescence assay; format: functional, cell-based; outline: as §1
[10] = test system: Cortical neurone; experiment: Neuroprotective activity against glutamate-induced neuronal damage in rat cortical neurons assessed as decrease in formation of hydroxy radicals at 5 uM preincubated for 2 hrs followed by glutamate challenge measured after 12 hrs by HPF dye-based fluorescence assay; format: functional, cell-based; outline: as §1
[11] = test system: Cortical neurone; experiment: Neuroprotective activity against glutamate-induced neuronal damage in rat cortical neurons assessed as decrease in H2O2 formation at 5 uM preincubated for 2 hrs followed by glutamate challenge measured after 12 hrs by H2DCF-DA dye-based fluorescence assay; format: functional, cell-based; outline: as §1
[12] = test system: Cortical neurone; experiment: Neuroprotective activity in rat cortical neurons assessed as inhibition of glutamate-induced decrease in mitochondrial membrane potential at 5 uM preincubated for 2 hrs followed by glutamate challenge measured after 12 hrs by JC1 staining-based fluorescence assay; format: functional, cell-based
Outline: (§3)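 Cortical neurons given compound for 2 h, then 200 μM glutamate for 12 h without compound removal. Fluorescence read at 488 nm excitation with dual emission at 529/590 nm.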

[13] = test system: Cortical neurone; experiment: Neuroprotective activity against glutamate-induced neuronal damage in rat cortical neurons assessed as decrease in intracellular calcium influx at 5 uM preincubated for 5 min followed by glutamate challenge measured over 280 secs by Fluo-3/AM dye-based fluorescence assay; format: functional, cell-based
Outline: (§4)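 Cortical neurons loaded with Fluo-3/AM (5 μM) for 30 min at 37 °C, then held in HBSS for 30 min at room temperature. Dye washed out, compound applied for 5 min, and cells imaged with a 20× objective to follow calcium influx.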

[14] = test system: Cortical neurone; experiment: Neuroprotective activity against glutamate-induced neuronal damage in rat cortical neurons assessed as decrease in formation of nitric oxide at 5 uM preincubated for 2 hrs followed by glutamate challenge measured after 12 hrs by DAF-FM dye-based fluorescence assay; format: functional, cell-based; outline: as §1
[15] = test system: Cortical neurone; experiment: Neuroprotective activity against glutamate-induced neuronal damage in rat cortical neurons assessed as decrease in formation of peroxynitrite preincubated for 2 hrs followed by glutamate challenge measured after 12 hrs by DHR123 dye-based fluorescence assay; format: functional, cell-based; outline: as §1
[16] = test system: Cortical neurone; experiment: Neuroprotective activity in rat cortical neurons assessed as inhibition of glutamate-induced decrease in mitochondrial membrane potential at 5 to 45 uM preincubated for 2 hrs followed by glutamate challenge measured after 12 hrs by JC1 staining-based fluorescence assay; format: functional, cell-based; outline: as §3
[17] = test system: Cortical neurone; experiment: Neuroprotective activity against glutamate-induced neuronal damage in rat cortical neurons assessed as decrease in formation of nitric oxide preincubated for 2 hrs followed by glutamate challenge measured after 12 hrs by DAF-FM dye-based fluorescence assay; format: functional, cell-based; outline: as §1
[18] = test system: Cortical neurone; experiment: Neuroprotective activity against glutamate-induced neuronal damage in rat cortical neurons assessed as decrease in formation of superoxide anions preincubated for 2 hrs followed by glutamate challenge measured after 12 hrs by DHE dye-based fluorescence assay; format: functional, cell-based; outline: as §1
[19] = test system: Cortical neurone; experiment: Neuroprotective activity against glutamate-induced neuronal damage in rat cortical neurons assessed as decrease in formation of hydroxy radicals preincubated for 2 hrs followed by glutamate challenge measured after 12 hrs by HPF dye-based fluorescence assay; format: functional, cell-based; outline: as §1
[20] = test system: Cortical neurone; experiment: Neuroprotective activity against glutamate-induced neuronal damage in rat cortical neurons assessed as increase in cell viability preincubated for 2 hrs followed by glutamate challenge measured after 24 hrs by MTT assay; format: functional, cell-based
Outline: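 Rat primary cortical neurons treated with compound for 2 h, then exposed to 200 μM glutamate for another 24 h without compound removal. Viability by MTT assay. Memantine 5 μM served as positive control.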

[21] = test system: Cortical neurone; experiment: Neuroprotective activity against glutamate-induced neuronal damage in rat cortical neurons assessed as increase in cell viability preincubated for 2 hrs followed by glutamate challenge measured after 24 hrs by […]/propidium iodide staining-based inverted fluorescence microscopic method; format: functional; outline: as §2
[22] = test system: Cortical neurone; experiment: Neuroprotective activity against glutamate-induced neuronal damage in rat cortical neurons assessed as decrease in H2O2 formation preincubated for 2 hrs followed by glutamate challenge measured after 12 hrs by H2DCF-DA dye-based fluorescence assay; format: functional, cell-based; outline: as §1
[23] = test system: Cortical neurone; experiment: Neuroprotective activity against glutamate-induced neuronal damage in rat cortical neurons assessed as decrease in intracellular calcium influx at 15 uM preincubated for 5 min followed by glutamate challenge measured over 280 secs by Fluo-3/AM dye-based fluorescence assay; format: functional, cell-based; outline: as §4

Row | EC50 [4] [µM] | EC50 [5] [µM] | SMILES | Activity [1] | Activity [2] | EC50 [3] [µM] | Emax [4] [%] | Emax [5] [%] | Activity [6] | further results
1 |  |  | CC12CC3CC(N)(C1)CC(CCCO[N+](=O)[O-])(C3)C2 (stereo unspecified) | Active | Toxic | 39.8 |  |  |  | 
2 | 24.4 | 26.9 | CCC12CC3CC(N)(C1)CC(CCCO[N+](=O)[O-])(C3)C2 (stereo unspecified) |  | Toxic | 35.2 | 95 | 89.8 | Active | 
3 |  |  | CCC12CC3CC(N)(C1)CC(CC(C)CO[N+](=O)[O-])(C3)C2 (stereo unspecified) | Active | Toxic | 55.2 |  |  |  | 
4 |  | 94.8 | CCCC12CC3CC(N)(C1)CC(O[N+](=O)[O-])(C3)C2 (stereo unspecified) |  |  | 17.1 | 52 | 61.7 | Active | 
5 |  |  | CC12CC3CC(N)(C1)CC(O[N+](=O)[O-])(C3)C2 (stereo unspecified) | Active |  | 24.6 |  |  |  | 
6 | 24.6 | 34.4 | NC12CC3CC(CCCO[N+](=O)[O-])(C1)CC(CCCO[N+](=O)[O-])(C3)C2 |  | Toxic | 39.8 | 97.7 | 95.4 | Active | 
7 |  |  | CC12CC3CC(C)(C1)CC(N)(C3)C2 [MEMANTINE] |  |  | 2.48 |  |  | Active | Activity [7]: Active; Activity [8]: Active; Activity [9]: Active; Activity [10]: Active; Activity [11]: Active; inhibition [12]: Active; Activity [13]: Active; Activity [14]: Active
8 |  | 146 | CCC12CC3CC(N)(C1)CC(O[N+](=O)[O-])(C3)C2 (stereo unspecified) |  |  | 15.4 | 39.5 | 42 | Active | 
9 | 36 | 57.1 | NC12CC3CC(CCO[N+](=O)[O-])(C1)CC(CCO[N+](=O)[O-])(C3)C2 | Active | Toxic | 25.9 | 102 | 99.4 |  | 
10 |  |  | CCCC12CC3CC(N)(C1)CC(CO[N+](=O)[O-])(C3)C2 (stereo unspecified) | Active | Toxic | 38.1 |  |  |  | 
11 |  |  | CC12CC3CC(N)(C1)CC(CO[N+](=O)[O-])(C3)C2 (stereo unspecified) | Active |  | 25.2 |  |  |  | 
12 | 32 | 36.5 | CC(CO[N+](=O)[O-])CC12CC3CC(N)(C1)CC(CC(C)CO[N+](=O)[O-])(C3)C2 (stereo unspecified) |  | Toxic | 53.2 | 100 | 95.8 | Active | 
13 |  |  | CCC12CC3CC(N)(C1)CC(CC(C)O[N+](=O)[O-])(C3)C2 (stereo unspecified) | Active | Toxic | 58.4 |  |  |  | 
14 | 46.4 | 50.6 | CCC12CC3CC(N)(C1)CC(CO[N+](=O)[O-])(C3)C2 (stereo unspecified) |  |  | 10.7 | 101 | 98.2 | Active | Activity [15]: Dose-dependent effect; inhibition [16]: Active; Activity [17]: Dose-dependent effect; Activity [18]: Dose-dependent effect; Activity [19]: Dose-dependent effect; Activity [20]: Dose-dependent effect; Activity [21]: Dose-dependent effect; Activity [22]: Dose-dependent effect; Activity [23]: Active
15 | 55 | 62.8 | NC12CC3CC(CO[N+](=O)[O-])(C1)CC(CO[N+](=O)[O-])(C3)C2 |  |  | 18.9 | 96.8 | 90.5 | Active | 
16 |  |  | CC(CC12CC3CC(N)(C1)CC(CC(C)O[N+](=O)[O-])(C3)C2)O[N+](=O)[O-] (stereo unspecified) | Active | Toxic | 43 |  |  |  | 
17 |  |  | CCCC12CC3CC(N)(C1)CC(CCCO[N+](=O)[O-])(C3)C2 (stereo unspecified) | Active | Toxic | 57.6 |  |  |  | 
